Sampled rows, rich in hits. Any-hit rate of the full collection: about 1.8%.
Runt-SMMHC FRET: Runt domain-CBFb-SMMHC interaction inhibition | inhibition, % at 20 µM | Q01196+Q13951 | AID 1434 | Cerulean-Runt/Venus-CBFb-SMMHC FRET ratio 530/480, 1 h | 0.74% of 220,000 active;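 active = mean inhibition across duplicate retests at 20 µM reaching about 50%, limit read from the data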;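 also: 0% = DMSO wells and 100% = wells with excess untagged CBFb-SMMHC; inhibitors lower the FRET ratio by blocking Runt binding to CBFb-SMMHC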
Runt-CBFb FRET: blocks binding of human RUNX1 Runt domain to CBFb. Q01196+Q13951. inhibition, % at 20 µM. Cerulean-Runt/Venus-CBFb FRET ratio 530/480, 1 h. 0.46% of 220,000 active;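 active = inhibition over about 50% at 20 µM in the single-dose screen, limit read from the data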;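 also: 0% = DMSO wells and 100% = excess unlabeled CBFb competitor control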
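Schedule: protein complex preformed 1 h, compound exposure 1 h, room temperature, dark; test system: Cerulean-labeled Runt domain protein; amount: 100 nM per protein; buffer or medium: Tris 50 mM pH 7.5, KCl, K2SO4, 0.01% BSA; read-out: loss of energy transfer signal; detection: FRET fluorescence; controls: 5 µM unlabeled CBFb as full-inhibition high control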
RanGTP-Impb inh: disruptors of Ran-importin-beta complex formation – biochemical, FRET, CFP-Ran, YFP-importin-beta, homogeneous, primary screen; inhibition, % (concentration not given with the values); AID 2216; cell-free CFP-Ran/YFP-importin-beta FRET ratio; 1.1% of 300,000 active;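 active = more than half of the replicate wells show a fall in the fluorescence ratio signal beyond about 16%, limit read from the data, passing the limit was not always enough; inconclusive = exactly half of the replicate wells pass the set limit; inactive = fewer than half of replicates pass the limit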;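 also: 0% = DMSO wells and 100% = Ran loaded with GDP instead of GTP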
Hck-Nef inh: blocks Nef-activated human Hck kinase; inhibition, % at 20 µM; Recombinant Hck-YEEI plus Nef, Z-Lyte FRET kinase assay; 0.68% of 220,000 active; AID 463187; P08631;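 active = Hck-Nef kinase inhibition above about 50%, limit read from the data; inactive = inhibition below that limit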;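 also: 0% = DMSO with Hck plus Nef and 100% = Hck alone without Nef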
Target sequence (P08631 whole entry, looked up): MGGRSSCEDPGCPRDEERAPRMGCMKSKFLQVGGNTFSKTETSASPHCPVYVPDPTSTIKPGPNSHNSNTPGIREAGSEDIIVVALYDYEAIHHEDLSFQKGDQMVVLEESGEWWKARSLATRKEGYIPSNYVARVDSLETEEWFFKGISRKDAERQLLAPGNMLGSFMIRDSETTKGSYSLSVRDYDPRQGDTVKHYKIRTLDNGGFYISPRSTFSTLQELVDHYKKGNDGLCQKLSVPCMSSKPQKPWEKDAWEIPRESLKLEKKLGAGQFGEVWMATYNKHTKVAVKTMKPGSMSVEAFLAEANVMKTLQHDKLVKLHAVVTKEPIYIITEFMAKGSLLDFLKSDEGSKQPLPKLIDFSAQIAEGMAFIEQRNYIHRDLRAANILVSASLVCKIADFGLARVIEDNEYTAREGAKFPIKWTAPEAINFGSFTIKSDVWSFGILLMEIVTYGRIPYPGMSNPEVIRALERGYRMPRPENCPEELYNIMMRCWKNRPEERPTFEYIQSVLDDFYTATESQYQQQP
YIC FRET counter: counter-screen for RanGTP-importin-beta inhibitors: YIC FRET probe; shares compounds with RanGTP-Impb inh; Purified YIC probe, intramolecular FRET ratio YFP/CFP; IC50, µM; 40% of 1,000 active; AID 435026;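 active = fitted half-maximal inhibitory concentration no more than tenfold above the top dose tested; inconclusive = flat fit with 30 to 70% activity, or poor fit; inactive = half-maximal concentration beyond tenfold above the top dose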
Hck Nef conf: Hck-Nef kinase inhibition, confirmation. shares compounds with Hck-Nef inh. Recombinant Hck-YEEI:Nef, Z-Lyte FRET kinase assay. calls only at 10 µM. 28% of 1,300 active. AID 463188;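 active = average inhibition of at least 50%, with Z-scores no higher than 3 in both the phospho-tyrosine peptide and fluorescence counterscreens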
An asterisk follows results filed as active; i = inactive; ? = inconclusive; / = no result shown; + = active, no number.

SMILES	Runt-SMMHC FRET	Runt-CBFb FRET	RanGTP-Impb inh	Hck-Nef inh	Hck Nef conf	others
CC(C)C1Cc2[nH]c(=O)c(C(=O)O)cc2CO1 (configuration not stated)	-4	-1	4	75*	i
Oc1ccc(Nc2ccnc3cc(Cl)ccc23)cc1	0	4	5	64*	+
Cc1cc(C)nc(N2CCCC(C(=O)NNC(=O)c3ccncc3)C2)n1 (configuration not stated)	-3	2	1	12	/
O=C(Oc1ccc(/C=N/Nc2ccccc2)cc1)c1ccccc1	-8	-1	2	-2	/
O=C(Nc1ccc(-c2nc3ccccc3[nH]2)cc1)c1c(F)c(F)c(F)c(F)c1F	-1	2	0	112*	i
CN(C)c1c(N)c(=O)oc2ccccc12	-4	0	-1	14	/
CCCCN(C)CCOc1ccccc1OCC	2	1	-1	60*	i
Cn1c(-c2c(N)n(CCc3ccccc3)c3nc4ccccc4nc23)nc2ccccc21	-43	-13	-29	-5	/
Cc1ccc(O)c(C(=O)c2cnn(C(=O)Cc3csc(C)n3)c2)c1	3	-2	/	74*	+
O=c1cc(N2CCN(c3ccccc3)CC2)[nH]c(=O)n1-c1ccccc1	-7	2	9	15	/
O=C(CCN1CCN(c2ccccc2)CC1)N/N=C/c1ccc(O)c(O)c1O	4	14	-4	53*	i
COc1ccc(Cn2c(C3CCCCC3)nc3c(c(=O)c4ccccc4n3C)c2=O)cc1	-2	1	-2	71*	i
COC(=O)c1ccccc1NCc1cc(=O)oc2cc(O)c(O)cc12	/	/	20*	/	/	YIC FRET counter=4.5*
Cc1cc(=O)[nH]c(/N=C(\N)Nc2ccc(Oc3ccccc3)cc2)n1	0	0	1	52*	i
COc1ccc(/C=N/n2c(C)nc3c([nH]c4ccccc43)c2=O)cc1CN1CCCC(C)(C)C1	0	-7	-3	56*	i
O=S(=O)(c1ccccc1)N(CC1CO1)c1cc(Cl)ccc1Cl (configuration not stated)	/	/	-1	/	/
CN(C(=O)c1ccncc1)C1CCCCC1	/	/	2	/	/
Cc1ccc(C)c(NC(=O)CSc2nnc(C3CCCCC3)o2)c1	/	/	-3	/	/
Oc1c(C=Nc2ccccc2)sc2ccccc12	/	/	16*	25	/	YIC FRET counter=7.6*
COCCCn1c(C(=O)NCCN2CCOCC2)cc2c(=O)n3cccc(C)c3nc21	/	/	2	/	/
CCc1cc(=O)oc2cc(OC(=O)CN3C(=O)NC4(CCCC4)C3=O)ccc12	/	/	3	/	/
N=c1oc2cc(O)ccc2cc1C(=O)Nc1ccc(F)cc1	/	/	171*	/	/
Cc1ccc(C)c(NC(=O)/C(C#N)=C/c2cn(CC(=O)NCc3ccco3)c3ccccc23)c1	44	-47	98*	10	/
Cc1ccc(CNC(=O)c2ccc(N3CCC4(CC3)CC(c3ccccc3)=NO4)c(N)c2)cc1	/	/	1	/	/
Cc1cc(C)c(S(=O)(=O)Nc2ccc(Cl)cn2)c(C)c1	/	/	3	/	/
SMILES	Runt-SMMHC FRET	Runt-CBFb FRET	RanGTP-Impb inh	Hck-Nef inh	Hck Nef conf	others
CC1=C(C(=O)OCC2CCCO2)C(c2ccccc2OC(C)C)C2=C(CC(c3ccco3)CC2=O)N1 (configuration not stated)	103*	43	28*	30	/	YIC FRET counter=6.9*
CCCN(Cc1nnc(-c2ccccc2Cl)o1)C(=O)c1cc([N+](=O)[O-])cc([N+](=O)[O-])c1	-3	-2	?	2	/
CCOP(=O)(OCC)C(C)(C)NC(=O)Nc1ccc(Cl)c(Cl)c1	0	-1	6	1	/
O=C(O)c1ccc2c(c1)C(=O)/C(=C\c1ccco1)C2=O	24	32	-5	61*	+
CN(C)c1ncc(/C=C2/C(=O)NC(=S)N(C3CCCCC3)C2=O)cn1	13	7	/	68*	/
C=CCn1c(SCC(=O)N2CCCCC2)nnc1-c1ccncc1	-2	0	36*	11	/	YIC FRET counter=>50
COc1ccccc1/C=N/n1c(N)c(C(=O)NC2CCCCC2)c2nc3ccccc3nc21	-4	-1	/	11	/
CC1CC2(CCCC2)N(C(=O)c2ccccc2)Cc2ccccc21 (configuration not stated)	-4	-3	7	6	/
COc1ccc2nc3c(cc2c1)c(NC(=O)c1cccs1)nn3CC(C)C	63*	62*	116*	41	/
COCCNC(=S)N1CCCN(c2nc3cc(C)ccc3cc2C#N)CC1	/	/	18*	/	/	YIC FRET counter=31*
CCCOc1ccccc1C1NC(=O)NC(C)=C1C(=O)OCCOC (configuration not stated)	-1	-1	0	-19	/
COc1ccc(C2=CC3=C(Br)C(=O)C(C)(OC(=O)C4CCCC4)C(=O)C3=CO2)cc1 (configuration not stated)	18	64*	-5	82*	+
COc1ccc2cc(C(c3nnnn3C(C)(C)C)N3CCc4ccccc4C3)c(=O)[nH]c2c1 (configuration not stated)	-34	-18	/	7	/
N#C/C(=C/c1cn(CC(=O)O)c2ccccc12)C(=O)NCc1ccccc1	4	4	23*	23	/	YIC FRET counter=>50
CCSc1sccc1C1C(C#N)=C(N)N(c2cccnc2)C2=C1C(=O)CCC2 (configuration not stated)	66*	45	?	0	/
COc1ccc(-n2c(N)c(C(=O)NCc3ccco3)c3nc4ccccc4nc32)cc1OC	15	0	17*	13	/	YIC FRET counter=33*
COc1ccc(CCn2c(=N)c(C(=O)NCCN3CCOCC3)cc3c(=O)n4cccc(C)c4nc32)cc1OC	/	/	11	/	/
CCNC(=S)N/N=C/c1cc(C)n(-c2ccc(Cl)cc2)c1C	4	0	1	-3	/
CCOC(=O)c1c(C)oc2c1c(C(c1ccncc1)N1CCOCC1)c(O)c1ccccc12 (configuration not stated)	-2	12	/	117*	+
O=C(O)Cn1cc(/C=C2\SC(=O)N(c3ccccc3)C2=O)c2ccccc21	29	14	24*	4	/	YIC FRET counter=39*
Cn1c2ccccc2c2nnc(NN)nc21	2	8	-2	19	/
CN1C(=O)c2cccc3c(S(=O)(=O)Nc4ccccc4F)ccc1c23	/	/	-3	/	/
Cc1c(Cc2ccccc2)c(=O)oc2cc(OC(=O)c3ccccc3)ccc12	12	8	0	33	/
Cc1cccc2cc(C#N)c(N3CCOCC3)nc12	/	/	13	/	/
COc1ccc2nc(C)cc(SCC(=O)Nc3c(C)cc(C)cc3C)c2c1	1	-2	0	51*	i
O=S(=O)(NCC(c1ccc2c(c1)OCO2)N1CCOCC1)c1ccc(Br)cc1 (configuration not stated)	/	/	-5	/	/
O=C1NN(c2ccccc2)C(=O)/C1=C\c1ccc(-c2cc([N+](=O)[O-])ccc2O)o1	-15	-8	-3	76*	+
